These results are taken from ChEMBL document CHEMBL3124904, “Second-generation derivatives of the eukaryotic translation initiation inhibitor pateamine A targeting eIF4A as potential anticancer agents” (Bioorg Med Chem, 2014).

Structures are written as SMILES. The source made the active and inactive calls. The rule behind the calls is not given here.

One assay relates to RKO. Briefly: Antiproliferative activity against human RKO cells assessed as DNA synthesis level after 24 hrs by thymidine incorporation assay. The assay is classed as functional, cell-based. In outline: (§1)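 Cells kept at 37 °C, 5% CO2 with penicillin-streptomycin and 10% FBS. Adherent lines seeded at 2000 cells/well and left to recover overnight; Jurkat seeded at 5000 cells/well with no recovery period. Compound added in DMSO (0.1% final, vehicle-only control) at 0.001–100 nM over 10 wells. DNA synthesis read out after 24 h. Mean IC50 from at least 3 independent assays.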

For a further assay, the system named is HaCaT. As to the kind of experiment: Antiproliferative activity against human HaCaT cells assessed as DNA synthesis level after 24 hrs by thymidine incorporation assay. The assay is classed as functional, cell-based. In outline: as §1
Assay [1] in a line: Antiproliferative activity against human Jurkat T cells assessed as DNA synthesis level after 24 hrs by thymidine incorporation assay. The assay is classed as functional, cell-based. In a few lines:
as §1
On the technique in general: Dividing cells build labelled thymidine or BrdU into new DNA.

Assay [2] can be described thus: Antiproliferative activity against BAEC assessed as DNA synthesis level after 24 hrs by thymidine incorporation assay. Particulars: Bos taurus. In outline: as §1
For assay [3], the system named is HeLa. As to the kind of experiment: Antiproliferative activity against human HeLa cells assessed as DNA synthesis level after 24 hrs by thymidine incorporation assay. In kind it is functional, cell-based. In a few lines:
as §1

Assay [4] deals with Jurkat. Briefly: Immunosuppressive activity in human Jurkat T cells assessed as inhibition of IL-2 transcription. The assay is classed as functional, cell-based.
The species entered for assay [5] is Oryctolagus cuniculus. Briefly: Inhibition of cap-independent HCV-IRES-induced translation in rabbit reticulocyte lysate at 500 nM after 1.5 hrs by luciferase reporter gene assay. In kind it is functional. In a few lines: (§2)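 Capped bicistronic reporter mRNA: cap-dependent firefly luciferase first cistron, HCV IRES-driven Renilla second cistron. Transcribed in vitro with SP6 from the BamHI-linearised plasmid. 200 ng RNA translated in rabbit reticulocyte lysate with 70 mM KCl, 2 mM DTT, RNasin and compound in DMSO (5% v/v final), 30 °C for 1.5 h. Dual luciferase readout. Duplicates, 4 independent assays, mean IC50 by curve fit.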
On the technique in general: Reporter assays use an easily measured gene product as a stand-in for the process of interest.

For assay [6], the system named is Jurkat. Briefly: Antiproliferative activity against human Jurkat T cells up to 10^4 nM after 72 hrs by MTT assay. The assay is classed as functional, cell-based. In outline:
(§3)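 HeLa and SK-MEL2 grown in DMEM, Jurkat in RPMI 1640, each with 10% FBS and penicillin-streptomycin, at 37 °C and 5% CO2. Adherent cells seeded at 2000/well and left to recover overnight; Jurkat seeded at 5000/well with no recovery. Compound added in DMSO (0.1% final), then 72 h incubation and MTT readout.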
(In general: Tetrazolium assays rely on reduction of a dye to a coloured formazan, in cell work by metabolically active cells.)

Assay [7] is filed under the species Oryctolagus cuniculus. As to the kind of experiment: Binding affinity to eIF4A1/2 in rabbit reticulocyte lysate assessed as inhibition of cap-dependent translation up to 500 nM after 1.5 hrs by dual luciferase reporter gene assay. In a few lines:
as §2

Assay [8] concerns HeLa. Briefly: Antiproliferative activity against human HeLa cells up to 500 nM after 72 hrs by MTT assay. The assay is classed as functional, cell-based. In outline: as §3
For assay [9], the system named is SK-MEL-2. Briefly: Antiproliferative activity against human SK-MEL-2 cells after 72 hrs by MTT assay in presence of 10% FBS. The assay is classed as functional, cell-based. Conditions: SK-MEL-2, 72 h. In a few lines: as §3
The test system of assay [10] is SK-MEL-2. As to the kind of experiment: Antiproliferative activity against human SK-MEL-2 cells up to 10^4 nM after 72 hrs by MTT assay in presence of 10% FBS. The assay is classed as functional, cell-based. In outline: as §3
Assay [11] can be described thus: Antiproliferative activity against human Jurkat T cells after 72 hrs by MTT assay. The assay is classed as functional, cell-based. In a few lines: as §3
Assay [12] can be described thus: Binding affinity to eIF4A1/2 in rabbit reticulocyte lysate assessed as inhibition of cap-dependent translation after 1.5 hrs by dual luciferase reporter gene assay. On the set-up: species or system Oryctolagus cuniculus. In a few lines:
as §2

Assay [13] deals with HeLa. Briefly: Antiproliferative activity against human HeLa cells after 72 hrs by MTT assay. The assay is classed as functional, cell-based. In outline: as §3

Take `CC(/C=C/C(C)=C/[C@@H]1Cc2nc(cs2)[C@@H](C)C[C@@H](NC(=O)c2ccccc2)CC(=O)O[C@@H](C)C/C(C)=C/C=C\C(=O)O1)=C\CN(C)C`: the IC50 in the assay on RKO was determined as 4.2 nM; in the assay on HaCaT it was 3.4 nM; in assay [1] it was 11.6 nM; in [2], 12.8 nM; with HeLa [3], 16.1 nM; in the assay on Jurkat [4], 15 nM.

In the case of `COC/C=C/C=C/C(C)=C/[C@@H]1Cc2nc(cs2)CCCCC(=O)O[C@@H](C)C/C(C)=C/C=C\C(=O)O1`, the inhibition result in the assay filed under Oryctolagus cuniculus [5] and in the assay listed under Oryctolagus cuniculus [7] was “inactive” throughout. Moreover, the result in the assay on Jurkat [6] and with HeLa [8] was inactive. The IC50 in the assay on SK-MEL-2 [9] is above 5000 nM.

For `CC(/C=C/CCCO)=C\[C@@H]1Cc2nc(cs2)CCCCC(=O)O[C@@H](C)C/C(C)=C/C#CC(=O)O1`, the inhibition result in the assay listed under Oryctolagus cuniculus [5] was “inactive”. The result in the assay with Jurkat [6], with SK-MEL-2 [10] and in the assay with HeLa [8] was inactive.

Turning to `CC(/C=C/C(C)=C/[C@@H]1Cc2nc(cs2)CCCCC(=O)O[C@@H](C)C/C(C)=C/C#CC(=O)O1)=C\CN1CCCC1`, the outcome with Jurkat [6], in the assay with SK-MEL-2 [10] and with HeLa [8] was inactive.

Take `C/C(Br)=C\[C@@H]1Cc2nc(cs2)CCCCC(=O)O[C@@H](C)C/C(C)=C/C#CC(=O)O1`: the inhibition result in the assay filed under Oryctolagus cuniculus [5] is “inactive”. Besides, the outcome in the assay with Jurkat [6], with SK-MEL-2 [10] and in the assay on HeLa [8] was inactive.

For the compound `CC(/C=C/C=C/CO)=C\[C@@H]1Cc2nc(cs2)CCCCC(=O)O[C@@H](C)C/C(C)=C/C=C\C(=O)O1`, in the assay filed under Oryctolagus cuniculus [5], the inhibition entry was “inactive”. For the same compound, the IC50 was above 10000 nM in assay [11], above 500 nM in assay [12], above 5000 nM in the assay on HeLa [13] and above 5000 nM in the assay on SK-MEL-2 [9].

On to `COCCC/C=C/C(C)=C/[C@@H]1Cc2nc(cs2)CCCCC(=O)O[C@@H](C)C/C(C)=C/C#CC(=O)O1`, for which, in the assay listed under Oryctolagus cuniculus [5], the inhibition entry was “inactive”. For the same compound, the IC50 in assay [11] is above 10000 nM. In addition, the result in the assay with SK-MEL-2 [10] and in the assay with HeLa [8] was inactive.

Turning to `CC(/C=C/C(C)=C/[C@@H]1Cc2nc(cs2)CCCCC(=O)O[C@@H](C)C/C(C)=C/C#CC(=O)O1)=C\CN(C)C`, the inhibition result in the assay filed under Oryctolagus cuniculus [5] and in the assay filed under Oryctolagus cuniculus [7] was “inactive” throughout. The result with Jurkat [6], in the assay with SK-MEL-2 [10] and with HeLa [8] was inactive.

Turning to `CC(/C=C/C(C)=C/[C@@H]1Cc2nc(cs2)[C@@H](C)C[C@@H](N)CC(=O)O[C@@H](C)C/C(C)=C/C=C\C(=O)O1)=C\CN(C)C` [PATEAMINE A], the half-maximal inhibitory concentration (IC50) in the assay on RKO is 0.38 nM; in the assay with HaCaT, 0.42 nM; in assay [1], 0.6 nM; in [2], 0.5 nM; in the assay on HeLa [3], 0.72 nM; in the assay on Jurkat [4], 4 nM.

For `CC(/C=C/CCCO)=C\[C@@H]1Cc2nc(cs2)CCCCC(=O)O[C@@H](C)C/C(C)=C/C=C\C(=O)O1`, the inhibition entry in the assay listed under Oryctolagus cuniculus [5] and in the assay listed under Oryctolagus cuniculus [7] was “inactive” in each case. In addition, the IC50 (in assay [11]; in the assay on SK-MEL-2 [9]) was above 5000 nM in each case. Moreover, the outcome in the assay on HeLa [8] was inactive.

Turning to `C/C(Br)=C\[C@@H]1Cc2nc(cs2)CCCCC(=O)O[C@@H](C)C/C(C)=C/C=CC(=O)O1`, the outcome with Jurkat [6], in the assay on SK-MEL-2 [10] and in the assay with HeLa [8] was inactive.

As for `CC(/C=C/C(C)=C/[C@@H]1Cc2nc(cs2)CCCCC(=O)O[C@@H](C)C/C(C)=C/C#CC(=O)O1)=C\CN1CCOCC1`, the inhibition result in the assay filed under Oryctolagus cuniculus [5] is “inactive”. Further, the result in the assay with Jurkat [6] and in the assay with HeLa [8] was inactive. For the same compound, in the assay on SK-MEL-2 [9], the half-inhibitory concentration (IC50) is above 5000 nM.

`COC/C=C/C=C/C(C)=C/[C@@H]1Cc2nc(cs2)CCCCC(=O)O[C@@H](C)C/C(C)=C/C#CC(=O)O1`: in the assay filed under Oryctolagus cuniculus [5], the inhibition entry is “inactive”. The result with Jurkat [6], in the assay with SK-MEL-2 [10] and with HeLa [8] was inactive.

Regarding `COCCC/C=C/C(C)=C/[C@@H]1Cc2nc(cs2)CCCCC(=O)O[C@@H](C)C/C(C)=C/C=C\C(=O)O1`, the inhibition entry in the assay filed under Oryctolagus cuniculus [5] and in the assay listed under Oryctolagus cuniculus [7] was “inactive” throughout. Moreover, the result in the assay on Jurkat [6], in the assay with SK-MEL-2 [10] and in the assay with HeLa [8] was inactive.

`COCCC/C=C/C(C)=C/[C@@H]1Cc2nc(cs2)[C@@H](C)C[C@@H](NC(=O)OC(C)(C)C)CC(=O)O[C@@H](C)C/C(C)=C/C#CC(=O)O1`: the IC50 is above 100 nM in the assay on RKO; above 100 nM with HaCaT; above 20 nM in assay [2]; above 100 nM with HeLa [3]; 55 nM in the assay with Jurkat [4].

Turning to `CC(/C=C/C=C/CO)=C\[C@@H]1Cc2nc(cs2)CCCCC(=O)O[C@@H](C)C/C(C)=C/C#CC(=O)O1`, the inhibition result in the assay listed under Oryctolagus cuniculus [5] is “inactive”. For the same compound, the result with Jurkat [6], with SK-MEL-2 [10] and with HeLa [8] was inactive.

For `CC(/C=C/CCCN(C)C)=C\[C@@H]1Cc2nc(cs2)[C@@H](C)C[C@@H](NC(=O)OC(C)(C)C)CC(=O)O[C@@H](C)C/C(C)=C/C=C\C(=O)O1`, the IC50 in the assay with HaCaT is above 100 nM; in [2], above 20 nM; in the assay on Jurkat [4], 330 nM.

As to `CC(/C=C/CCCO)=C\[C@@H]1Cc2nc(cs2)[C@@H](C)C[C@@H](NC(=O)OC(C)(C)C)CC(=O)O[C@@H](C)C/C(C)=C/C#CC(=O)O1`, the IC50 is above 100 nM in the assay with RKO; above 100 nM with HaCaT; above 20 nM in assay [2]; above 100 nM with HeLa [3]; 340 nM in the assay with Jurkat [4].

For `CC(Br)=C[C@@H]1Cc2nc(cs2)CCCCC(=O)O[C@@H](C)C/C(C)=C/C=C\C(=O)O1`, the inhibition entry in the assay filed under Oryctolagus cuniculus [5] and in the assay filed under Oryctolagus cuniculus [7] was “inactive” each time. Further, the IC50 (in assay [11]; in the assay on SK-MEL-2 [9]) was above 10000 nM in each case. The outcome in the assay on HeLa [8] was inactive.

`CC(/C=C/CCCO)=C\[C@@H]1Cc2nc(cs2)[C@@H](C)C[C@@H](NC(=O)OC(C)(C)C)CC(=O)O[C@@H](C)C/C(C)=C/C=C\C(=O)O1`: the IC50 with Jurkat [4] is above 1000 nM.

Consider `COCCC/C=C/C(C)=C/[C@@H]1Cc2nc(cs2)[C@@H](C)C[C@@H](NC(=O)OC(C)(C)C)CC(=O)O[C@@H](C)C/C(C)=C/C=C\C(=O)O1`, for which the IC50 in the assay on Jurkat [4] was above 1000 nM.

On to `CC(/C=C/C(C)=C/[C@@H]1Cc2nc(cs2)[C@@H](C)C[C@@H](NC(=O)C(F)(F)F)CC(=O)O[C@@H](C)C/C(C)=C/C=C\C(=O)O1)=C\CN(C)C`, for which the IC50 in the assay with RKO was above 100 nM; with HaCaT, above 100 nM; in the assay on HeLa [3], above 100 nM; with Jurkat [4], 300 nM.

For orientation: IC50 means the concentration that inhibits the measured activity by half.
